{"source": "ChEMBL document CHEMBL3877250", "about": "“Design, synthesis, and biological evaluation of (2E)-(2-oxo-1, 2-dihydro-3H-indol-3-ylidene)acetate derivatives as anti-proliferative agents through ROS-induced cell apoptosis” (Eur J Med Chem, 2016)", "key": {"[1]": {"assay": "Cell cycle arrest in human HCT116 cells assessed as sub-G1 phase accumulation at 0.1 uM after 48 hrs by Annexin V-FITC/propidium iodide staining based flow cytometry (reference value: 4.36%)", "assay_type": "functional", "settings": "HCT-116"}, "HCT-116 [2]": {"system": "HCT-116", "assay": "Induction of apoptosis in human HCT116 cells assessed as increase in intracellular reactive oxygen species at 0.17 to 8 uM by DCFH-DA probe-based flow cytometry", "assay_type": "functional, cell-based", "settings": "TDE = time-dependent effect", "how_it_was_run": "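For the dose series, HCT116 cells were seeded at 5 × 10⁴ cells/well, grown 24 h, then exposed 3 h to DMSO or graded compound levels, with a Rosup positive group. Cells were washed with PBS and serum-free medium, loaded with DCFH-DA (1 μmol/L) in serum-free medium at 37 °C for 20 min, and ROS fluorescence was read by flow cytometry.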"}, "HCT-116 [3]": {"system": "HCT-116", "assay": "Induction of apoptosis in human HCT116 cells assessed as early apoptotic cells at 4 uM after 48 hrs by Annexin V-FITC/propidium iodide staining based flow cytometry (reference value: 3.8%)", "assay_type": "functional", "how_it_was_run": "(§1)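 HCT116 seeded at 2×10^5 cells/well, cultured 6 h, then treated 48 h at 0.1, 0.5, 1, 4, 8 or 16 µM; DMSO (0.1%) served as vehicle. Cells washed twice in cold PBS, resuspended in binding buffer with FITC Annexin V and PI for 15 min at RT in the dark, diluted, and run on flow cytometry within 1 h.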"}, "[4]": {"assay": "Cytotoxicity against human Saos2 cells after 72 hrs by CCK-8 assay", "assay_type": "functional, cell-based", "settings": "SAOS-2, 72 h", "how_it_was_run": "(§2)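 Cells kept in RPMI 1640 with 10% heat-inactivated fetal calf serum and 1% streptomycin/penicillin at 37 °C, 5% CO2. After compound exposure, CCK-8 was added and cells were incubated 4 h at 37 °C, then absorbance was read at 450 nm. Viability is relative to untreated cells (100%). IC50 comes from nonlinear regression, mean of three separate determinations. Single-concentration screen at 20 µM.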"}, "[5]": {"assay": "Cytotoxicity against human HL60 cells after 72 hrs by CCK-8 assay", "assay_type": "functional, cell-based", "settings": "HL-60, 72 h", "how_it_was_run": "as §2"}, "[6]": {"assay": "Cytotoxicity against human SW480 cells assessed as growth inhibition at 20 uM after 72 hrs by CCK-8 assay", "assay_type": "functional", "settings": "SW480, 72 h, read-out: GI", "how_it_was_run": "as §2"}, "HCT-116 [7]": {"system": "HCT-116", "assay": "Induction of apoptosis in human HCT116 cells assessed as activation of cleaved caspases 3 after 9 hrs by Western blot method", "assay_type": "functional, cell-based", "how_it_was_run": "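HCT116 plated at 4×10^5 cells/well and incubated with or without compound for 9 h. Protein then extracted and run on 12% SDS-PAGE western blot probed with anti-cleaved caspase 3, anti-caspase 3, anti-Bax and anti-Bcl-2.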"}, "HCT-116 [8]": {"system": "HCT-116", "assay": "Induction of apoptosis in human HCT116 cells assessed as live cells at 16 uM after 48 hrs by Annexin V-FITC/propidium iodide staining based flow cytometry (reference value: 88.7%)", "assay_type": "functional"}, "HCT-116 [9]": {"system": "HCT-116", "assay": "Induction of apoptosis in human HCT116 cells assessed as late apoptotic cells at 1 uM after 48 hrs by Annexin V-FITC/propidium iodide staining based flow cytometry (reference value: 6.7%)", "assay_type": "functional"}, "HCT-116 [10]": {"system": "HCT-116", "assay": "Induction of apoptosis in human HCT116 cells assessed as early apoptotic cells at 1 uM after 48 hrs by Annexin V-FITC/propidium iodide staining based flow cytometry (reference value: 3.8%)", "assay_type": "functional", "how_it_was_run": "as §1"}, "[11]": {"assay": "Cytotoxicity against human HCT116 cells after 72 hrs by CCK-8 assay", "assay_type": "functional, cell-based", "settings": "HCT-116, 72 h", "how_it_was_run": "as §2"}, "HCT-116 [12]": {"system": "HCT-116", "assay": "Induction of apoptosis in human HCT116 cells assessed as live cells at 8 uM after 48 hrs by Annexin V-FITC/propidium iodide staining based flow cytometry (reference value: 88.7%)", "assay_type": "functional"}, "HCT-116 [13]": {"system": "HCT-116", "assay": "Induction of apoptosis in human HCT116 cells assessed as late apoptotic cells at 0.1 uM after 48 hrs by Annexin V-FITC/propidium iodide staining based flow cytometry (reference value: 6.7%)", "assay_type": "functional"}, "[14]": {"assay": "Cell cycle arrest in human HCT116 cells assessed as G1 phase accumulation at 2 uM after 48 hrs by Annexin V-FITC/propidium iodide staining based flow cytometry (reference value: 40.83%)", "assay_type": "functional", "settings": "HCT-116"}, "[15]": {"assay": "Cytotoxicity against human MDA-MB-231 cells after 72 hrs by CCK-8 assay", "assay_type": "functional, cell-based", "settings": "MDA-MB-231, 72 h", "how_it_was_run": "as §2"}, "HCT-116 [16]": {"system": "HCT-116", "assay": "Induction of apoptosis in human HCT116 cells assessed as late apoptotic cells at 16 uM after 48 hrs by Annexin V-FITC/propidium iodide staining based flow cytometry (reference value: 6.7%)", "assay_type": "functional"}, "[17]": {"assay": "Cell cycle arrest in human HCT116 cells assessed as S phase accumulation at 1 uM after 48 hrs by Annexin V-FITC/propidium iodide staining based flow cytometry (reference value: 28.43%)", "assay_type": "functional", "settings": "HCT-116"}, "[18]": {"assay": "Cell cycle arrest in human HCT116 cells assessed as S phase accumulation at 0.1 uM after 48 hrs by Annexin V-FITC/propidium iodide staining based flow cytometry (reference value: 28.43%)", "assay_type": "functional", "settings": "HCT-116"}, "[19]": {"assay": "Cytotoxicity against human SW480 cells after 72 hrs by CCK-8 assay", "assay_type": "functional, cell-based", "settings": "SW480, 72 h", "how_it_was_run": "as §2"}, "[20]": {"assay": "Cell cycle arrest in human HCT116 cells assessed as sub-G1 phase accumulation at 4 uM after 48 hrs by Annexin V-FITC/propidium iodide staining based flow cytometry (reference value: 4.36%)", "assay_type": "functional", "settings": "HCT-116"}, "HCT-116 [21]": {"system": "HCT-116", "assay": "Induction of apoptosis in human HCT116 cells assessed as necrotic cells at 4 uM after 48 hrs by Annexin V-FITC/propidium iodide staining based flow cytometry (reference value: 0.8%)", "assay_type": "functional"}, "[22]": {"assay": "Cell cycle arrest in human HCT116 cells assessed as sub-G1 phase accumulation at 2 uM after 48 hrs by Annexin V-FITC/propidium iodide staining based flow cytometry (reference value: 4.36%)", "assay_type": "functional", "settings": "HCT-116"}, "[23]": {"assay": "Cell cycle arrest in human HCT116 cells assessed as G2/M phase accumulation at 3 uM after 48 hrs by Annexin V-FITC/propidium iodide staining based flow cytometry (reference value: 25.3%)", "assay_type": "functional", "settings": "HCT-116"}, "HCT-116 [24]": {"system": "HCT-116", "assay": "Induction of apoptosis in human HCT116 cells assessed as live cells at 0.1 uM after 48 hrs by Annexin V-FITC/propidium iodide staining based flow cytometry (reference value: 88.7%)", "assay_type": "functional"}, "[25]": {"assay": "Cell cycle arrest in human HCT116 cells assessed as sub-G1 phase accumulation at 1 uM after 48 hrs by Annexin V-FITC/propidium iodide staining based flow cytometry (reference value: 4.36%)", "assay_type": "functional", "settings": "HCT-116"}, "[26]": {"assay": "Cell cycle arrest in human HCT116 cells assessed as S phase accumulation at 2 uM after 48 hrs by Annexin V-FITC/propidium iodide staining based flow cytometry (reference value: 28.43%)", "assay_type": "functional", "settings": "HCT-116"}, "HCT-116 [27]": {"system": "HCT-116", "assay": "Induction of apoptosis in human HCT116 cells assessed as increase in intracellular reactive oxygen species at 2 to 3 hrs by DCFH-DA probe-based flow cytometry", "assay_type": "functional, cell-based"}, "[28]": {"assay": "Cytotoxicity against human L02 cells assessed as growth inhibition at 20 uM after 72 hrs by CCK-8 assay", "assay_type": "toxicity, cell-based", "settings": "read-out: GI", "how_it_was_run": "as §2"}, "HCT-116 [29]": {"system": "HCT-116", "assay": "Induction of apoptosis in human HCT116 cells assessed as live cells at 4 uM after 48 hrs by Annexin V-FITC/propidium iodide staining based flow cytometry (reference value: 88.7%)", "assay_type": "functional"}, "[30]": {"assay": "Cell cycle arrest in human HCT116 cells assessed as G1 phase accumulation at 0.1 uM after 48 hrs by Annexin V-FITC/propidium iodide staining based flow cytometry (reference value: 40.83%)", "assay_type": "functional", "settings": "HCT-116"}}, "note": "pIC50: −log10 of the molar value. Calls of active or inactive are those of the source. No cut-off for these calls is given here.", "data": [{"compound": "CC(C)(C)OC(=O)/C=C1/C(=O)Nc2ccccc21", "values": [{"measurement": "Activity", "setting": "[1]", "value": 1.27, "unit": "%"}, {"measurement": "Activity", "setting": "HCT-116 [2]", "value": "Tde"}, {"measurement": "Activity", "setting": "HCT-116 [3]", "value": 3.6, "unit": "%"}, {"measurement": "pIC50", "setting": "[4]", "value": 5.21}, {"measurement": "pIC50", "setting": "[5]", "value": 5.61}, {"measurement": "inhibition of growth at 20 µM", "setting": "[6]", "value": 78.1, "unit": "%"}, {"measurement": "Activity", "setting": "HCT-116 [7]", "value": "Active"}, {"measurement": "Activity", "setting": "HCT-116 [8]", "value": 26.1, "unit": "%"}, {"measurement": "Activity", "setting": "HCT-116 [9]", "value": 9.1, "unit": "%"}, {"measurement": "Activity", "setting": "HCT-116 [10]", "value": 2.6, "unit": "%"}, {"measurement": "pIC50", "setting": "[11]", "value": 5.58}, {"measurement": "Activity", "setting": "HCT-116 [12]", "value": 78.4, "unit": "%"}, {"measurement": "Activity", "setting": "HCT-116 [13]", "value": 6.2, "unit": "%"}, {"measurement": "Activity", "setting": "[14]", "value": 40.9, "unit": "%"}, {"measurement": "pIC50", "setting": "[15]", "value": 5.60}, {"measurement": "Activity", "setting": "HCT-116 [16]", "value": 69.1, "unit": "%"}, {"measurement": "Activity", "setting": "[17]", "value": 34.3, "unit": "%"}, {"measurement": "Activity", "setting": "[18]", "value": 32.9, "unit": "%"}, {"measurement": "pIC50", "setting": "[19]", "value": 5.25}, {"measurement": "Activity", "setting": "[20]", "value": 35.7, "unit": "%"}, {"measurement": "Activity", "setting": "HCT-116 [21]", "value": 0.7, "unit": "%"}, {"measurement": "Activity", "setting": "[22]", "value": 3.42, "unit": "%"}, {"measurement": "Activity", "setting": "[23]", "value": 22.6, "unit": "%"}, {"measurement": "Activity", "setting": "HCT-116 [24]", "value": 90.8, "unit": "%"}, {"measurement": "Activity", "setting": "[25]", "value": 1.06, "unit": "%"}, {"measurement": "Activity", "setting": "[26]", "value": 25.2, "unit": "%"}, {"measurement": "Activity", "setting": "HCT-116 [27]", "value": "Dose-dependent effect"}, {"measurement": "inhibition at 72 h, 20 µM", "setting": "[28]", "value": 64.1, "unit": "%"}, {"measurement": "Activity", "setting": "HCT-116 [29]", "value": 89.1, "unit": "%"}, {"measurement": "Activity", "setting": "[30]", "value": 40.8, "unit": "%"}]}]}
